Data published in ChEMBL document CHEMBL3352584, “Novel DNA gyrase inhibiting spiropyrimidinetriones with a benzisoxazole scaffold: SAR and in vivo characterization” (J Med Chem, 2014).
Values after ≈ are worked out from the molar mass of the structure shown.

How the values were obtained:
Staphylococcus aureus [1] = assay: Antimicrobial activity against Staphylococcus aureus 2375 harboring GyrA S84L mutant, GyrB R144A mutant and ParC S80Y/E84G/V693M mutant and ParE N141S mutant by broth microdilution method; type: functional
Streptococcus pneumoniae = assay: Antimicrobial activity against Streptococcus pneumoniae 2800 harboring GyrB K143I/T172A mutant by broth microdilution method; type: functional
Staphylococcus aureus [2] = assay: Inhibition of DNA synthesis in methicillin-sensitive Staphylococcus aureus by [3H]-thymidine incorporation assay; type: functional, organism-based
[3] = Toxicity in po dosed Wistar Hannover rat administered as single dose; type: organism-based; details: in vivo
How it was run: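 Single-dose oral phase in groups of three male Wistar Hannover rats, at doses up to 1000 mg/kg. Vehicle was 0.2 M meglumine/20% hydroxypropyl-β-cyclodextrin.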

Staphylococcus aureus [4] = assay: Antimicrobial activity against methicillin-sensitive Staphylococcus aureus ARC516 infected in mouse at 3 to 100 mg/kg/day, ip starting 2 hrs after infection; type: functional, organism-based
How it was run: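 CD-1 mouse thighs infected with mid-log S. aureus ARC516 at a target inoculum of 5 × 10⁵ CFU. Groups of five received ip compound in DMA:TEG:saline 40/40/20, either q24h or q6h, from 2 h post-infection. Mice were killed 24 h after treatment start and thigh homogenates plated on tryptic soy agar (37 °C overnight) for CFU/g. Neutropenia was induced with ip cyclophosphamide, 150 mg/kg on day −4 and 100 mg/kg on day −1.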

Staphylococcus aureus [5] = assay: Antimicrobial activity against methicillin-sensitive Staphylococcus aureus ARC516 infected in immunocompetant mouse assessed as reduction in CFU at free AUC of 13 ug.hr/mL compound administered as single ip dose starting 2 hrs after infection relative to untreated control; type: functional
How it was run: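 CD-1 mouse thighs were infected with mid-log S. aureus ARC516 at a target inoculum of 5 × 10⁵ CFU. Groups of five received IP compound in DMA:TEG:saline 40/40/20%, starting 2 h post-infection; a vehicle group served as control. Mice were killed 24 h after treatment start, and thigh homogenates were plated on tryptic soy agar (37 °C, overnight) for CFU/g. Free exposure was corrected for mouse plasma protein binding.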

[6] = AUC in Wistar Hannover rat at 250 mg/kg, po dosed once daily for 14 days measured on day 14; type: ADME, organism-based; set-up: dose 250 mg/kg, route oral; details: plasma
How it was run: (§1)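 Wistar Hannover rats, 2 males and 2 females per dose, dosed orally once daily for 14 days at 250, 500 or 750 mg/kg/day. Vehicle was 0.2 M meglumine/20% hydroxypropyl-β-cyclodextrin. Blood was sampled on day 14 and exposure measured in blood. Animals were killed after sampling without necropsy.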

[7] = AUC in Wistar Hannover rat at 500 mg/kg, po dosed once daily for 14 days measured on day 14; type: ADME, organism-based; set-up: dose 500 mg/kg, route oral; details: plasma; how it was run: as §1
DNA gyrase = DNA gyrase (Escherichia coli, UniProt P0AES4+P0AES6); assay: Inhibition of Escherichia coli DNA gyrase using fluorescence-tagged DNA by fluorescenct polarization assay; type: protein-complex assay
How it was run: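 E. coli DNA gyrase supercoiling assay. The read-out was differential binding of a fluorescence-tagged DNA to relaxed versus supercoiled DNA, giving IC50.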

Staphylococcus aureus [8] = assay: Antimicrobial activity against methicillin-sensitive Staphylococcus aureus by broth microdilution method; type: functional
How it was run: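 Broth microdilution following CLSI guidelines. Values under 12.5 μM are averages of three or more replicates.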

Question: What does the source list for `Cc1noc2c(F)c3c(cc12)CC1(C(=O)NC(=O)NC1=O)[C@H]1[C@H](C)O[C@H](C)CN31`?
Answer: MIC (Staphylococcus aureus [1]): 0.5 µg/mL (≈ 1.24 µM); MIC (Streptococcus pneumoniae): 4 µg/mL (≈ 9.94 µM); IC50 (Staphylococcus aureus [2]): 0.06 µg/mL (≈ 0.149 µM); MTD [3]: ≤ 750 mg/kg; Activity (Staphylococcus aureus [4]): Dose-dependent effect; fold change (FC) (Staphylococcus aureus [5]): 3; AUC at 336 h [6]: 2300 µM·h; AUC at 336 h [7]: 4400 µM·h; IC50 (DNA gyrase): 290 nM; MIC (Staphylococcus aureus [8]): 1 µM (≈ 0.402 µg/mL)
